How the values were obtained:
[1] = system: Human immunodeficiency virus 1; test: Antiviral activity against wild-type HIV-1 NL4-3 harboring vesicular stomatitis virus glycoprotein infected in HEK293T cells pretreated with cells for 15 mins followed by viral infection measured after 48 hrs by luciferase reporter gene assay; format: functional, cell-based; conditions: Human immunodeficiency virus 1, NL4-3, HEK-293T
Procedure, shortened: (§1)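 VSV-G-pseudotyped HIV-1 (wild-type or RT mutant) produced by co-transfection of HEK293T cells (calcium phosphate), supernatant harvested 48 h, 0.22 µm filtered, normalised by p24 ELISA to 0.2 ng p24/mL.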

[2] = Cytotoxicity against HEK293T cells at 10 uM after 48 hrs by cell proliferation assay; format: toxicity, cell-based; conditions: human, hek-293t
Procedure, shortened: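 HEK 293T cells seeded at 1×10^4 cells/well, treated next day with serially diluted compounds and cultured 48 h; viability read with a cell proliferation assay kit per manufacturer's instructions. Footnote reports testing at a final concentration of 10 μM.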

[3] = system: Human immunodeficiency virus 1; test: Ratio of IC50 for HIV-1 NL4-3 harboring RT-K103N/V108I double mutant infected in HEK293T cells co-expressing vesicular stomatitis virus glycoprotein to IC50 for wild-type HIV-1 NL4-3 infected in HEK293T cells co-expressing vesicular stomatitis virus glycoprotein; format: functional, HEK-293T
Procedure, shortened: (§2)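 Fold change: mean IC50 against each RT-mutant VSV-G-pseudotyped virus divided by IC50 against wild-type pseudovirus. Both values come from the same HEK293T assay: 0.2 ng p24/mL inoculum, compound added 15 min before infection, luciferase read-out at 48 h.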

[4] = system: Human immunodeficiency virus 1; test: Antiviral activity against HIV-1 NL4-3 harboring RT-Y181C mutant infected in HEK293T cells coexpressing vesicular stomatitis virus glycoprotein pretreated with cells for 15 mins followed by viral infection measured after 48 hrs by luciferase reporter gene assay; format: functional, cell-based; conditions: hek-293t; procedure, shortened: as §1
[5] = system: Human immunodeficiency virus 1; test: Antiviral activity against HIV-1 NL4-3 harboring RT-K103N/V108I double mutant infected in HEK293T cells coexpressing vesicular stomatitis virus glycoprotein pretreated with cells for 15 mins followed by viral infection measured after 48 hrs by luciferase reporter gene assay; format: functional, cell-based; conditions: hek-293t; procedure, shortened: as §1
[6] = system: Human immunodeficiency virus 1; test: Antiviral activity against HIV-1 NL4-3 harboring RT-K103N mutant infected in HEK293T cells coexpressing vesicular stomatitis virus glycoprotein pretreated with cells for 15 mins followed by viral infection measured after 48 hrs by luciferase reporter gene assay; format: functional, cell-based; conditions: hek-293t; procedure, shortened: as §1
[7] = system: Human immunodeficiency virus 1; test: Antiviral activity against HIV-1 NL4-3 harboring RT-Y188L mutant infected in HEK293T cells coexpressing vesicular stomatitis virus glycoprotein pretreated with cells for 15 mins followed by viral infection measured after 48 hrs by luciferase reporter gene assay; format: functional, cell-based; conditions: hek-293t; procedure, shortened: as §1
[8] = system: Human immunodeficiency virus 1; test: Ratio of IC50 for HIV-1 NL4-3 harboring RT-Y188L mutant infected in HEK293T cells co-expressing vesicular stomatitis virus glycoprotein to IC50 for wild-type HIV-1 NL4-3 infected in HEK293T cells co-expressing vesicular stomatitis virus glycoprotein; format: functional, HEK-293T; procedure, shortened: as §2
[9] = system: Human immunodeficiency virus 1; test: Ratio of IC50 for HIV-1 NL4-3 harboring RT-Y181C mutant infected in HEK293T cells co-expressing vesicular stomatitis virus glycoprotein to IC50 for wild-type HIV-1 NL4-3 infected in HEK293T cells co-expressing vesicular stomatitis virus glycoprotein; format: functional, HEK-293T; procedure, shortened: as §2
[10] = system: Human immunodeficiency virus 1; test: Ratio of IC50 for HIV-1 NL4-3 harboring RT-K103N mutant infected in HEK293T cells co-expressing vesicular stomatitis virus glycoprotein to IC50 for wild-type HIV-1 NL4-3 infected in HEK293T cells co-expressing vesicular stomatitis virus glycoprotein; format: functional, HEK-293T
[11] = Inhibition of wild-type HIV-1 reverse transcriptase RNA-dependent DNA polymerase activity assessed as reduction in digoxigenin-11-dUTP incorporation using poly(rA)/oligo(dT) as template/primer incubated for 1 hr; set-up: species or system Human immunodeficiency virus 1

SMILES	IC50 [1] [µM]	Activity [2]	IC50 [11] [µM]	other results
Fc1cc(F)cc(Cc2sc(NCc3ccc4c(c3)CCO4)nc2-c2ccc(Cl)cc2Cl)c1	0.068	Non-Toxic		
COc1ccccc1Cc1sc(NCc2ccc3c(c2)CCO3)nc1-c1cc(F)cc(F)c1	7.32	Non-Toxic		
Fc1cc(F)cc(Cc2sc(NCc3ccc4c(c3)CCO4)nc2-c2ccc(F)cc2F)c1	0.0139 to 0.014	Non-Toxic		Ratio IC50 [3]: 218; IC50 [4]: 1.1 µM; IC50 [5]: 3.9 µM; IC50 [6]: 0.2 µM; IC50 [7]: 7 µM; Ratio IC50 [8]: 504; Ratio IC50 [9]: 79; Ratio IC50 [10]: 14
Fc1cc(F)cc(Cc2sc(NCc3ccc4c(c3)CCO4)nc2-c2ccccc2Cl)c1	0.01	Non-Toxic	0.025	Ratio IC50 [3]: 29; IC50 [4]: 0.4 µM; IC50 [5]: 0.3 µM; IC50 [6]: 0.08 µM; IC50 [7]: 1.4 µM; Ratio IC50 [8]: 136; Ratio IC50 [9]: 39; Ratio IC50 [10]: 7.8
Clc1ccccc1-c1nc(NCc2ccc3c(c2)CCO3)sc1Cc1c(Cl)cccc1Cl	0.022	Non-Toxic		
COc1ccccc1Cc1sc(NCc2ccc3c(c2)CCO3)nc1-c1ccc(Cl)cc1Cl	0.088	Non-Toxic		
COc1ccccc1Cc1sc(NCc2ccc3c(c2)CCO3)nc1-c1ccccc1F	0.01	Non-Toxic	0.02	
Fc1ccccc1-c1nc(NCc2ccc3c(c2)CCO3)sc1Cc1c(Cl)cccc1Cl	0.032	Non-Toxic		
Fc1cc(F)cc(Cc2sc(NCc3ccc4c(c3)CCO4)nc2-c2ccccc2F)c1	0.01	Non-Toxic	0.064	
Fc1ccc(-c2nc(NCc3ccc4c(c3)CCO4)sc2Cc2c(Cl)cccc2Cl)c(F)c1	0.021	Non-Toxic		
COc1ccccc1Cc1sc(NCc2ccc3c(c2)CCO3)nc1-c1ccccc1Cl	0.01	Non-Toxic	0.014	

— ChEMBL document CHEMBL3875141, “2,4,5-Trisubstituted thiazole derivatives as HIV-1 NNRTIs effective on both wild-type and mutant HIV-1 reverse transcriptase: Optimization of the substitution of positions 4 and 5” (Eur J Med Chem, 2016)
